Reference: ChEMBL document CHEMBL4033786, “Discovery of Novel 1-Cyclopentenyl-3-phenylureas as Selective, Brain Penetrant, and Orally Bioavailable CXCR2 Antagonists” (J Med Chem, 2018)
Converted amounts (≈) assume the structure as drawn.

What was measured:
[1] = Solubility of compound in fasted state simulated intestinal fluid measured after 4 hrs; assay type: physicochemical
Outline: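 Solubility in FaSSIF, read after 4 h incubation.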

[2] = biological target: T1, C-X-C chemokine receptor type 2 (Homo sapiens, UniProt P25025); experiment: Antagonist activity at TEV protease cleavage site linked GAL4-VP16-fused recombinant human CXCR2 expressed in cells assessed as inhibition of […] human CXCL1-stimulated beta-arrestin recruitment by CCF4-AM-fluorescence based FRET assay; assay type: cell-based; conditions: read-out: pIC50 (converted)
T1 sequence (P25025 whole entry): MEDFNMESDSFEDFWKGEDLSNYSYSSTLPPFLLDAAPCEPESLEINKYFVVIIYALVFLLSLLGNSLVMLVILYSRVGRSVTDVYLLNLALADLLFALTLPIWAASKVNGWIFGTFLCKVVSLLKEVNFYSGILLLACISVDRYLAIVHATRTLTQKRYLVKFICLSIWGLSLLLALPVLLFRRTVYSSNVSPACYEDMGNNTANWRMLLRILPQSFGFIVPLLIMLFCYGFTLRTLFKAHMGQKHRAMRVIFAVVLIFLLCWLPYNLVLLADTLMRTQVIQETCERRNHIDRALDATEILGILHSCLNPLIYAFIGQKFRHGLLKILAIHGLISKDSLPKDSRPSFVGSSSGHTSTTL
Outline: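 Stable cell line expressing recombinant human CXCR2 linked to a TEV site and Gal4-VP16. Cells were starved 24 h at 37 °C, 5% CO2, then resuspended at ~200,000 cells/mL. They were given compound in DMSO (concentration-response), stimulated with 80 nM hCXCL1 and incubated overnight at 37 °C. CCF4-AM substrate was then added for 2 h at RT in the dark.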

[3] = Passive permeability in MDCK2-MDR1 cells transduced with BacMam2-BCRP at 3 uM after 90 mins by Transwell assay; assay type: ADME, cell-based, Canis lupus familiaris, MDCK-MDR1; conditions: dog; read-out: permeability
Outline: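 MDCKII-MDR1 cells transduced with BacMam2-BCRP and grown in Transwells. Compound at 3 μM, in duplicate, was incubated 90 min A→B (and B→A) with and without GF120918 (5 μM, dual P-gp/BCRP inhibitor). Passive permeability (Pexact, nm/s) was calculated by an equation from earlier work. The permeability ratio is A→B permeability with GF120918 over A→B permeability without it.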

[4] = Efflux ratio of passive permeability in MDCK2-MDR1 cells transduced with BacMam2-BCRP at 3 uM after 90 mins by Transwell assay; assay type: ADME, cell-based, Canis lupus familiaris, MDCK-MDR1; conditions: dog
Outline: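 MDCKII-MDR1 cells transduced with BacMam2-BCRP in Transwells. Compound at 3 μM was measured in duplicate, A→B and B→A, after 90 min, with and without 5 μM GF120918. ER = B→A/A→B permeability without inhibitor. System qualified with amprenavir and dantrolene ERs.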

[5] = biological target: T1, C-X-C chemokine receptor type 2; experiment: Antagonist activity at CXCR2 in human whole blood assessed as inhibition of GROalpha-stimulated CD11b upregulation preincubated for 15 mins followed by GROalpha stimulation measured after 15 mins by FITC-staining based FACS analysis

Row | Compound | solubility at 4 h [1] | IC50 [2] | Papp at 1.5 h, 3 µM [3] | efflux ratio at 1.5 h, 3 µM [4] | IC50 [5]
1 | CC1=CCC[C@H]1NC(=O)Nc1ccc(Cl)c(S(=O)(=O)C(C)(C)CN(C)C)c1O | 395 µg/mL (≈ 920 µM) | 126 nM |  |  | 
2 | CC(C)S(=O)(=O)c1c(Cl)ccc(NC(=O)NC2C=CCC2)c1O (racemic) |  | 6.31 nM |  |  | 
3 | CC(C)S(=O)(=O)c1c(Cl)ccc(NC(=O)NC2CCC=C2F)c1O (racemic) |  | 10 nM |  |  | 
4 | O=C(Nc1ccc(Cl)c(S(=O)(=O)C2(F)CCOCC2)c1O)N[C@H]1CCC=C1Cl |  | 100 nM |  |  | 
5 | CC1=CCC[C@H]1NC(=O)Nc1ccc(Cl)c(S(=O)(=O)C2CCN(CC(F)(F)F)CC2)c1O |  | 316 nM |  |  | 
6 | CC(C)S(=O)(=O)c1c(Cl)ccc(NC(=O)NC2CCC=C2Cl)c1O (racemic) |  | 1 nM |  |  | 
7 | CC1=CCC[C@H]1NC(=O)Nc1ccc(Cl)c(S(=O)(=O)C2CCN(CCF)CC2)c1O | 288 µg/mL (≈ 625 µM) | 0.631 nM | 21.2 ×10⁻⁶ cm/s | 7.3 | 200 nM
8 | COCC(C)S(=O)(=O)c1c(Cl)ccc(NC(=O)N[C@@H]2CCC=C2C)c1O (stereo not given in full) | 72 µg/mL (≈ 179 µM) | 1.26 nM | 28.2 ×10⁻⁶ cm/s | 3.2 | 398 nM
9 | CC1=CCC[C@H]1NC(=O)Nc1ccc(Cl)c(S(=O)(=O)C2(C)CCCOC2)c1O (stereo not given in full) | 4.1 µg/mL (≈ 9.56 µM) | 2 nM | 26.7 ×10⁻⁶ cm/s | 3.4 | 200 nM
10 | O=C(Nc1ccc(Cl)c(S(=O)(=O)C2COC2)c1O)N[C@H]1CCC=C1Cl |  | 2510 nM |  |  | 
11 | CC1=CCC[C@H]1NC(=O)Nc1ccc(Cl)c(S(=O)(=O)C2(C)CCOCC2)c1O | 6.1 µg/mL (≈ 14.2 µM) | 0.501 nM | 53.2 ×10⁻⁶ cm/s | 3.4 | 200 nM
12 | CCC1CCCC1NC(=O)Nc1ccc(Cl)c(S(=O)(=O)C(C)C)c1O (racemic) |  | 63.1 nM |  |  | 
13 | CC1=CCC[C@H]1NC(=O)Nc1ccc(Cl)c(S(=O)(=O)C2CC3(COC3)C2)c1O | 127 µg/mL (≈ 297 µM) | 1 nM | 12.4 ×10⁻⁶ cm/s | 25.5 | 
14 | CC1=CCC[C@H]1NC(=O)Nc1ccc(Cl)c(S(=O)(=O)[C@@H]2CC[C@@H](O)C2)c1O | 15.1 µg/mL (≈ 36.4 µM) | 0.251 nM | 7.2 ×10⁻⁶ cm/s | 26.8 | 
15 | CC1CCCC1NC(=O)Nc1ccc(Cl)c(S(=O)(=O)C(C)C)c1O (racemic) |  | 10 nM |  |  | 
16 | CC1=CCC[C@H]1NC(=O)Nc1ccc(Cl)c(S(=O)(=O)C2(CCF)CCOCC2)c1O | 26.7 µg/mL (≈ 57.9 µM) | 31.6 nM | 33.7 ×10⁻⁶ cm/s | 10.8 | 
17 | CC1=C(Cl)CCC1NC(=O)Nc1ccc(Cl)c(S(=O)(=O)C(C)C)c1O (racemic) |  | 3.16 nM |  |  | 
18 | CC1=CCC[C@H]1NC(=O)Nc1ccc(Cl)c(S(=O)(=O)C2CCN(CC(F)F)CC2)c1O | 59 µg/mL (≈ 123 µM) | 2.51 nM | 17.7 ×10⁻⁶ cm/s | 9.4 | 
19 | CC1=CCC[C@H]1NC(=O)Nc1ccc(Cl)c(S(=O)(=O)C2CCCOC2)c1O (stereo not given in full) | 13.7 µg/mL (≈ 33 µM) | 1.58 nM | 26.3 ×10⁻⁶ cm/s | 9.6 | 251 nM

Row | Compound | solubility at 4 h [1] | IC50 [2] | Papp at 1.5 h, 3 µM [3] | efflux ratio at 1.5 h, 3 µM [4] | IC50 [5]
20 | CC(C)(CCO)S(=O)(=O)c1c(Cl)ccc(NC(=O)N[C@H]2CCC=C2Cl)c1O |  | 79.4 nM |  |  | 
21 | CC(C)S(=O)(=O)c1c(Cl)ccc(NC(=O)NC2CCCC2(C)C)c1O (racemic) |  | 158 nM |  |  | 
22 | CC1=CCC[C@H]1NC(=O)Nc1ccc(Cl)c(S(=O)(=O)C2(CF)CCOCC2)c1O | 14.9 µg/mL (≈ 33.3 µM) | 1.26 nM | 21.8 ×10⁻⁶ cm/s | 18.7 | 251 nM
23 | CC(C)(CCO)S(=O)(=O)c1c(Cl)ccc(NC(=O)N[C@@H]2CCC=C2Cl)c1O |  | 0.251 nM |  |  | 
24 | O=C1CN(/N=C/c2ccc(-c3ccc([N+](=O)[O-])cc3)o2)C(O)=N1 [DANTROLENE] |  |  |  | > 5 | 
25 | CC1=CCC[C@H]1NC(=O)Nc1ccc(Cl)c(S(=O)(=O)C2(C)CCOC2)c1O (stereo not given in full) | 33.2 µg/mL (≈ 80 µM) | 1.26 nM | 31.8 ×10⁻⁶ cm/s | 3.8 | 126 nM
26 | CC(C)(CO)S(=O)(=O)c1c(Cl)ccc(NC(=O)N[C@@H]2CCC=C2Cl)c1O |  | 3.98 nM |  |  | 
27 | CC1=CCC[C@H]1NC(=O)Nc1ccc(Cl)c(S(=O)(=O)C(C)(C)C2CCOCC2)c1O | 1.4 µg/mL (≈ 3.06 µM) | 0.501 nM | 30.3 ×10⁻⁶ cm/s | 3.9 | 398 nM
28 | CO[C@@H]1CCC[C@H]1NC(=O)Nc1ccc(Cl)c(S(=O)(=O)C(C)C)c1O (racemic) |  | 251 nM |  |  | 
29 | CC(C)(CO)S(=O)(=O)c1c(Cl)ccc(NC(=O)N[C@H]2CCC=C2Cl)c1O |  | 501 nM |  |  | 
30 | CC1=CCC[C@H]1NC(=O)Nc1ccc(Cl)c(S(=O)(=O)C(F)(F)CN(C)C)c1O | 128 µg/mL (≈ 293 µM) | 2 nM | 26.6 ×10⁻⁶ cm/s | 12.6 | 631 nM
31 | CC(C)S(=O)(=O)c1c(Cl)ccc(NC(=O)NC2CCOCC2)c1O |  | 1260 nM |  |  | 
32 | CC(C)S(=O)(=O)c1c(Cl)ccc(NC(=O)NC2CCC=C2C(F)(F)F)c1O (racemic) |  | 25.1 nM |  |  | 
33 | CC(C)S(=O)(=O)c1c(Cl)ccc(NC(=O)Nc2cccc(F)c2Cl)c1O |  | 0.398 nM |  |  | 
34 | CC(C)S(=O)(=O)c1c(Cl)ccc(NC(=O)NC2CCCC23CC3)c1O (racemic) |  | 39.8 nM |  |  | 
35 | CC(C)S(=O)(=O)c1c(Cl)ccc(NC(=O)NC2CCN(C)CC2)c1O |  | > 10000 nM |  |  | 
36 | CC1=CCC[C@H]1NC(=O)Nc1ccc(Cl)c(S(=O)(=O)C2(F)CCOC2)c1O (stereo not given in full) | 39 µg/mL (≈ 93.1 µM) | 0.794 nM | 28.1 ×10⁻⁶ cm/s | 7 | 
37 | CC1=CCC[C@H]1NC(=O)Nc1ccc(Cl)c(S(=O)(=O)C2(F)CCOCC2)c1O | 3.3 µg/mL (≈ 7.62 µM) | 0.2 nM | 32.3 ×10⁻⁶ cm/s | 6.2 | 63.1 nM
38 | CC1=C(F)CCC1NC(=O)Nc1ccc(Cl)c(S(=O)(=O)C(C)C)c1O (racemic) |  | 1.58 nM |  |  | 

Row | Compound | solubility at 4 h [1] | IC50 [2] | Papp at 1.5 h, 3 µM [3] | efflux ratio at 1.5 h, 3 µM [4] | IC50 [5]
39 | CC1CCCCC1NC(=O)Nc1ccc(Cl)c(S(=O)(=O)C(C)C)c1O (racemic) |  | 316 nM |  |  | 
40 | CCC1(S(=O)(=O)c2c(Cl)ccc(NC(=O)N[C@@H]3CCC=C3C)c2O)CCOCC1 | 16 µg/mL (≈ 36.1 µM) | 0.316 nM | 32.4 ×10⁻⁶ cm/s | 3.2 | 398 nM
41 | CC1=CCCCC1NC(=O)Nc1ccc(Cl)c(S(=O)(=O)C(C)C)c1O (racemic) |  | 12.6 nM |  |  | 
42 | CC(C)CN(C[C@@H](O)[C@H](Cc1ccccc1)NC(=O)O[C@H]1CCOC1)S(=O)(=O)c1ccc(N)cc1 |  |  |  | > 12 | 
43 | CC1CCC(NC(=O)Nc2ccc(Cl)c(S(=O)(=O)C(C)C)c2O)C1 (racemic) |  | 200 nM |  |  | 
44 | O=C(Nc1ccc(Cl)c(S(=O)(=O)C2(F)CCOCC2)c1O)N[C@@H]1CCC=C1Cl |  | 0.501 nM |  |  | 
45 | CC1=CCCC1NC(=O)Nc1ccc(Cl)c(S(=O)(=O)C(C)C)c1O (racemic) |  | 0.398 nM |  |  | 
46 | CC(C)S(=O)(=O)c1c(Cl)ccc(NC(=O)NC2C=CCCC2)c1O (racemic) |  | 10 nM |  |  | 
47 | CC1=CCC[C@H]1NC(=O)Nc1ccc(Cl)c(S(=O)(=O)C(C)(C)C2COC2)c1O | 7 µg/mL (≈ 16.3 µM) | 0.251 nM | 29.6 ×10⁻⁶ cm/s | 3.2 | 
48 | CC(C)S(=O)(=O)c1c(Cl)ccc(NC(=O)NC2CCN(C)C2)c1O (racemic) |  | > 10000 nM |  |  | 
49 | CC(C)S(=O)(=O)c1c(Cl)ccc(NC(=O)NC2CCCCC2)c1O |  | 50.1 nM |  |  | 
50 | O=C(Nc1ccc(Cl)c(S(=O)(=O)C2COC2)c1O)N[C@@H]1CCC=C1Cl |  | 316 nM |  |  | 
51 | CC(C)S(=O)(=O)c1c(Cl)ccc(NC(=O)NC2CCC3CC32)c1O (stereo not given) |  | 25.1 nM |  |  | 
52 | COC1CCCCC1NC(=O)Nc1ccc(Cl)c(S(=O)(=O)C(C)C)c1O (racemic) |  | 1580 nM |  |  | 
53 | CC1=CCC[C@H]1NC(=O)Nc1ccc(Cl)c(S(=O)(=O)C2CCN(C3CCC3)CC2)c1O | 491 µg/mL (≈ 1050 µM) | 0.398 nM | 32 ×10⁻⁶ cm/s | 3.3 | 501 nM
54 | CC1=CCC[C@H]1NC(=O)Nc1ccc(Cl)c(S(=O)(=O)C2(C)CCN(C3CCC3)CC2)c1O | 139 µg/mL (≈ 289 µM) | 3.98 nM |  |  | 
55 | CC(C)S(=O)(=O)c1c(Cl)ccc(NC(=O)NC2CCCOC2)c1O (racemic) |  | 631 nM |  |  | 
56 | CC(C)S(=O)(=O)c1c(Cl)ccc(NC(=O)NC2CCCC=C2Cl)c1O (racemic) |  | 10 nM |  |  | 
57 | CC(C)S(=O)(=O)c1c(Cl)ccc(NC(=O)NC2CCCC2)c1O |  | 10 nM |  |  | 
